Source: ChEMBL document CHEMBL1142785, “Synthesis of novel curcumin mimics with asymmetrical units and their anti-angiogenic activity” (Bioorg Med Chem Lett, 2005)
Values after ≈ are worked out from the molar mass of the structure shown.

Legend:
B16 = experiment: Inhibitory concentration for cytotoxic activity against B16 cell line; format: functional, cell-based; details: Mus musculus
In short: (§1)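 […] cytotoxicity measured by MTT assay on B16, Vero, U87 and SiHa cells, run alongside HUVEC for selectivity comparison.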

[1] = Inhibitory concentration for cytotoxic activity against U87 cell line; format: functional, cell-based, U-87MG ATCC; details: Homo sapiens, U-87 MG; in short: as §1
SiHa = experiment: Inhibitory concentration for cytotoxic activity against SiHa cell line; format: functional, cell-based; details: Homo sapiens; in short: as §1
Vero = experiment: Inhibitory concentration for cytotoxic activity against Vero cell line; format: functional, cell-based; details: Chlorocebus sabaeus; in short: as §1
HUVEC [2] = experiment: Inhibitory concentration against human umbilical vein endothelial cells(HUVEC) growth; format: functional, cell-based
In short: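 Human umbilical vein endothelial cell (HUVEC) proliferation assay; IC50 derived by nonlinear regression.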

HUVEC [3] = experiment: Percentage tube formation inhibition against human umbilical vein endothelial cells(HUVEC) at a concentration of 5 ug/mL; format: functional
In short: (§2)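 HUVEC tube formation with test agent at 10, 5 or 2.5 µg/mL; total tube length per field quantified by image analysis and expressed as a percentage of the untreated control.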

HUVEC [4] = experiment: Percentage tube formation inhibition against human umbilical vein endothelial cells(HUVEC) at a concentration of 10 ug/mL; format: functional; in short: as §2
HUVEC [5] = experiment: Percentage tube formation inhibition against human umbilical vein endothelial cells(HUVEC) at a concentration of 2.5 ug/mL; format: functional; in short: as §2

COc1cc(/C=C/C(=O)c2cccc(NC(=O)c3ccccc3)c2)ccc1O
IC50 (B16): 0.82 µg/mL (≈ 2.2 µM) | IC50 [1]: 8.82 µg/mL (≈ 23.6 µM) | IC50 (SiHa): 4.57 µg/mL (≈ 12.2 µM) | IC50 (Vero): 3.47 µg/mL (≈ 9.29 µM) | IC50 (HUVEC [2]): 0.37 µg/mL (≈ 0.991 µM) | inhibition at 5 µg/mL (HUVEC [3]): 48% | inhibition at 10 µg/mL (HUVEC [4]): 69%

COc1cc(/C=C/C(=O)c2cccc(NC(=O)c3cccs3)c2)ccc1O
IC50 (B16): 6.93 µg/mL (≈ 18.3 µM) | IC50 [1]: 14.7 µg/mL (≈ 38.7 µM) | IC50 (SiHa): 6.57 µg/mL (≈ 17.3 µM) | IC50 (Vero): 3.98 µg/mL (≈ 10.5 µM) | IC50 (HUVEC [2]): 0.38 µg/mL (≈ 1 µM) | inhibition at 5 µg/mL (HUVEC [3]): 80% | inhibition at 10 µg/mL (HUVEC [4]): 90% | inhibition at 2.5 µg/mL (HUVEC [5]): 71%

COc1cc(/C=C/C(=O)c2cccc(NC(=O)c3ccc(Cl)cc3)c2)ccc1O
IC50 (B16): 0.59 µg/mL (≈ 1.45 µM) | IC50 [1]: > 50 µg/mL | IC50 (SiHa): 2.3 µg/mL (≈ 5.64 µM) | IC50 (Vero): 3.82 µg/mL (≈ 9.37 µM) | IC50 (HUVEC [2]): 0.76 µg/mL (≈ 1.86 µM) | inhibition at 5 µg/mL (HUVEC [3]): 42% | inhibition at 10 µg/mL (HUVEC [4]): 66%

COC(=O)C(=O)Nc1cccc(C(=O)/C=C/c2ccc(O)c(OC)c2)c1
IC50 (B16): 4.41 µg/mL (≈ 12.4 µM) | IC50 [1]: 12.2 µg/mL (≈ 34.4 µM) | IC50 (SiHa): 7.71 µg/mL (≈ 21.7 µM) | IC50 (Vero): 3.55 µg/mL (≈ 9.99 µM) | IC50 (HUVEC [2]): 1.5 µg/mL (≈ 4.22 µM) | inhibition at 5 µg/mL (HUVEC [3]): 20% | inhibition at 10 µg/mL (HUVEC [4]): 43%

CCCC(=O)Nc1cccc(C(=O)/C=C/c2ccc(O)c(OC)c2)c1
IC50 (B16): 1.43 µg/mL (≈ 4.21 µM) | IC50 [1]: 5.56 µg/mL (≈ 16.4 µM) | IC50 (SiHa): 3.94 µg/mL (≈ 11.6 µM) | IC50 (Vero): 2.04 µg/mL (≈ 6.01 µM) | IC50 (HUVEC [2]): 1.27 µg/mL (≈ 3.74 µM) | inhibition at 5 µg/mL (HUVEC [3]): 57% | inhibition at 10 µg/mL (HUVEC [4]): 87% | inhibition at 2.5 µg/mL (HUVEC [5]): 40%

COc1cc(/C=C/C(=O)c2cccc(NC(=O)C(C)C)c2)ccc1O
IC50 (B16): 1.09 µg/mL (≈ 3.21 µM) | IC50 [1]: 8.31 µg/mL (≈ 24.5 µM) | IC50 (SiHa): 5.96 µg/mL (≈ 17.6 µM) | IC50 (Vero): 3.47 µg/mL (≈ 10.2 µM) | IC50 (HUVEC [2]): 1.44 µg/mL (≈ 4.24 µM) | inhibition at 5 µg/mL (HUVEC [3]): 51% | inhibition at 10 µg/mL (HUVEC [4]): 56% | inhibition at 2.5 µg/mL (HUVEC [5]): 11%

COc1cc(/C=C/C(=O)c2cccc(NC(=O)c3c(Cl)cccc3Cl)c2)ccc1O
IC50 (B16): 1.58 µg/mL (≈ 3.57 µM) | IC50 [1]: 17.8 µg/mL (≈ 40.3 µM) | IC50 (SiHa): 3.56 µg/mL (≈ 8.05 µM) | IC50 (Vero): 2.48 µg/mL (≈ 5.61 µM) | IC50 (HUVEC [2]): 0.46 µg/mL (≈ 1.04 µM) | inhibition at 5 µg/mL (HUVEC [3]): 88% | inhibition at 10 µg/mL (HUVEC [4]): 99% | inhibition at 2.5 µg/mL (HUVEC [5]): 53%

COc1cc(/C=C/C(=O)c2cccc(N)c2)ccc1O
IC50 (B16): 11.5 µg/mL (≈ 42.6 µM) | IC50 [1]: 7.71 µg/mL (≈ 28.6 µM) | IC50 (SiHa): 12.3 µg/mL (≈ 45.8 µM) | IC50 (Vero): 6.02 µg/mL (≈ 22.4 µM) | IC50 (HUVEC [2]): 2.87 µg/mL (≈ 10.7 µM) | inhibition at 5 µg/mL (HUVEC [3]): 50% | inhibition at 10 µg/mL (HUVEC [4]): 90% | inhibition at 2.5 µg/mL (HUVEC [5]): 20%

COc1cc(/C=C/C(=O)c2cccc(NC(=O)c3ccco3)c2)ccc1O
IC50 (B16): 5.46 µg/mL (≈ 15 µM) | IC50 [1]: 6.65 µg/mL (≈ 18.3 µM) | IC50 (SiHa): 0.76 µg/mL (≈ 2.09 µM) | IC50 (Vero): 3.11 µg/mL (≈ 8.56 µM) | IC50 (HUVEC [2]): 0.38 µg/mL (≈ 1.05 µM) | inhibition at 5 µg/mL (HUVEC [3]): 82% | inhibition at 10 µg/mL (HUVEC [4]): 100% | inhibition at 2.5 µg/mL (HUVEC [5]): 61%

COc1cc(/C=C/C(=O)c2cccc(NC(=O)c3ccc(Cl)cc3Cl)c2)ccc1O
IC50 (B16): 12.8 µg/mL (≈ 29 µM) | IC50 [1]: > 50 µg/mL | IC50 (SiHa): 34.4 µg/mL (≈ 77.8 µM) | IC50 (Vero): 27.2 µg/mL (≈ 61.5 µM) | IC50 (HUVEC [2]): 0.4 µg/mL (≈ 0.904 µM) | inhibition at 5 µg/mL (HUVEC [3]): 51% | inhibition at 10 µg/mL (HUVEC [4]): 70% | inhibition at 2.5 µg/mL (HUVEC [5]): 29%

COc1cc(/C=C/C(=O)c2cccc(NC(=O)c3ccc(Cl)c(Cl)c3)c2)ccc1O
IC50 (B16): 3.88 µg/mL (≈ 8.77 µM) | IC50 [1]: 29.5 µg/mL (≈ 66.6 µM) | IC50 (SiHa): 25.3 µg/mL (≈ 57.2 µM) | IC50 (Vero): > 50 µg/mL | IC50 (HUVEC [2]): 2.97 µg/mL (≈ 6.71 µM) | inhibition at 5 µg/mL (HUVEC [3]): 5% | inhibition at 10 µg/mL (HUVEC [4]): 45%

COc1cc(/C=C/C(=O)c2cccc(NC(=O)c3cc(Cl)cc(Cl)c3)c2)ccc1O
IC50 (B16): 4.83 µg/mL (≈ 10.9 µM) | IC50 [1]: > 50 µg/mL | IC50 (SiHa): 17.7 µg/mL (≈ 40 µM) | IC50 (Vero): > 50 µg/mL | IC50 (HUVEC [2]): 0.75 µg/mL (≈ 1.7 µM) | inhibition at 5 µg/mL (HUVEC [3]): 51% | inhibition at 10 µg/mL (HUVEC [4]): 58% | inhibition at 2.5 µg/mL (HUVEC [5]): 15%

COc1cc(/C=C/C(=O)c2cccc(NC(C)=O)c2)ccc1O
IC50 (B16): 3.62 µg/mL (≈ 11.6 µM) | IC50 [1]: > 50 µg/mL | IC50 (SiHa): 15.8 µg/mL (≈ 50.6 µM) | IC50 (Vero): 14.5 µg/mL (≈ 46.5 µM) | IC50 (HUVEC [2]): 7.06 µg/mL (≈ 22.7 µM) | inhibition at 5 µg/mL (HUVEC [3]): 15% | inhibition at 10 µg/mL (HUVEC [4]): 32%

CCOC(=O)C(=O)Nc1cccc(C(=O)/C=C/c2ccc(O)c(OC)c2)c1
IC50 (B16): 7.03 µg/mL (≈ 19 µM) | IC50 [1]: > 50 µg/mL | IC50 (SiHa): > 50 µg/mL | IC50 (Vero): > 50 µg/mL | IC50 (HUVEC [2]): 13.3 µg/mL (≈ 36 µM) | inhibition at 5 µg/mL (HUVEC [3]): 45% | inhibition at 10 µg/mL (HUVEC [4]): 66%

COc1cc(/C=C/C(=O)CC(=O)/C=C/c2ccc(O)c(OC)c2)ccc1O [CURCUMIN]
IC50 (HUVEC [2]): 10.8 µg/mL (≈ 29.4 µM)
